A selection: hits, their analogues and other compounds. The true share with any hit is near 4.3%.
TAAR1 ag = human TAAR1 agonism; activation, % at 3 µM; 360,000 tested, 0.99% active; Q96RJ0; CHO RD-HGA16 TAAR1, Fluo-8 calcium fluorescence; vehicle wells 0%, saturating PEA agonist 100%;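 active = activation above the mean activation of all test compounds in the run plus 3 SD, cut at about 38% in these data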
Target sequence (Q96RJ0 whole entry, looked up): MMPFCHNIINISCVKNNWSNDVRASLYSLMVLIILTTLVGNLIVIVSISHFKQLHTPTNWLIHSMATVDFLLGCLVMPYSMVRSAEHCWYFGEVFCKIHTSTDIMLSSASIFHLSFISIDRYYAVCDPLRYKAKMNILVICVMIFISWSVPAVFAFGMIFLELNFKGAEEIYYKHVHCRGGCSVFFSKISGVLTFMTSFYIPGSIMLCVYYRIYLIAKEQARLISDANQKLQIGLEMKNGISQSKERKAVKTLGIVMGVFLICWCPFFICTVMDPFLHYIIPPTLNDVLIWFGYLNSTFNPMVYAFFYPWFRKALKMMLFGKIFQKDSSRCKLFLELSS
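Test system: RD-HGA16 (CHO) cells co-expressing Gα16 and hTAAR1 / Benchmarks: DMSO vehicle as 0%, PEA at EC100 as 100% / Repeats: no replicates (n 1) / Measure: % activation from peak over basal fluorescence ratio, DMSO-to-PEA scaled / Timing: 17-24 h plating, Fluo-8 75 min 37 °C, 30 min RT / Technique: kinetic Fluo-8 calcium fluorescence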
MC4R ag barr = activates human MC4R beta-arrestin recruitment | P32245 | U2OS MC4R beta-arrestin complementation, luminescence; percent of melanotan II response, DMSO zero | activation, % at 8.9 µM | 360,000 tested, 0.98% active | AID 540308;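 active = activation above a per-plate cutoff, the mean activation of sample wells on that plate plus 3 SD, cut at about 8% in these data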
MC4R antag cAMP = blocks human MC4R cAMP signaling; P32245; MC4R-expressing cells, MTII-stimulated cAMP, LANCE TR-FRET; inhibition, % at 6.5 µM; 360,000 tested, 0.48% active;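 active = inhibition above its plate's cutoff, the mean of tested wells on that plate plus 3 SD, cut at about 29% in these data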;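 note: 0% = Melanotan II alone and 100% = Melanotan II plus saturating MCL0020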
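System: U2OS cells stably expressing human melanocortin 4 receptor (MC4R). Reagent: Melanotan II challenge after compound preincubation. Doses: 6.5 µM. Times: 30-min compound, 1-h challenge, 1-h detection, room temperature. Measured by: TR-FRET with Eu-cAMP and labeled anti-cAMP, 671 nm. Replicates: singlicate.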
TAAR1 antagonist = human TAAR1 antagonism; Q96RJ0; CHO RD-HGA16 TAAR1, Fluo-8 calcium fluorescence, antagonist; inhibition, % at 3 µM; 360,000 tested, 1.5% active; AID 624466;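 active = inhibition above a per-plate cutoff, the mean inhibition of test compounds on that plate plus 3 SD, cut at about 49% in these data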;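 note: 0% = DMSO plus EC80 beta-PEA response and 100% = DMSO alone without agonist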
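Test system: hTAAR1-expressing CHO RD-HGA16 cells, Gα16-coupled; Probe or stimulus: EC80 β-phenethylamine stimulus; Compound dosing: single nominal final test compound concentration of 3 µM; Timing: 140 s kinetic read after compound, 140 s after agonist; Signal: Fluo-8 calcium-sensitive fluorescence; Measure: % inhibition of agonist calcium response; Controls: DMSO and EC80 PEA controls.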
Beta2AR agonist = human beta-2 adrenergic receptor agonism by FAP. response, % (concentration not given with the values). P07550. 340,000 tested, 0.43% active. Am2.2-beta2AR cells, FAP receptor internalization, flow cytometry;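 active = response above a set limit, near 3 SD of response in nonfluorescent compounds, cut at about 42% in these data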
Target sequence (P07550 whole entry, looked up): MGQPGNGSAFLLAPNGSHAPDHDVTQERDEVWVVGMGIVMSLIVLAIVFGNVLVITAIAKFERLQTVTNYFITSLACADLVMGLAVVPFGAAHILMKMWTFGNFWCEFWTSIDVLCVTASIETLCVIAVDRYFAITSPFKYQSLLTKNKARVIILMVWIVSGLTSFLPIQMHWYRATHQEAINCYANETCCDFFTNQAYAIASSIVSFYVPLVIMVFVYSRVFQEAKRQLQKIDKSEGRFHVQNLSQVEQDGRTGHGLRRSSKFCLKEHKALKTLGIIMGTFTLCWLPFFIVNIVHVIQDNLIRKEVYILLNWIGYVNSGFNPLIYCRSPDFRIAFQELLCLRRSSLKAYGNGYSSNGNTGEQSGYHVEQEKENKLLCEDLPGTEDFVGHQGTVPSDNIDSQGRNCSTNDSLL
m5-HT2A agonist = activates the mouse 5-HT2A serotonin receptor; 360,000 tested, 0.66% active; CHO-K1 mHTR2A beta-arrestin complementation, luminescence; percent of 30 µM serotonin response; activation, % at 7.6 µM;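 active = activation above a run cutoff, the mean activation of all tested compounds plus 3 SD, cut at about 14% in these data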;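 note: 0% = plate median of compound wells and 100% = 30 µM serotonin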
nonsel antag count = nonselective antagonist in TAAR1 antagonist counter-screen | shares compounds with TAAR1 antagonist | 2,400 tested, 77% active | counterscreen cell line, calcium fluorescence, antagonist mode | inhibition, % at 3 µM; in the data active = inhibition above about 22%;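 note: CHO-Ga16 host cells stimulated with ATP at an EC80 level; 0% = agonist EC80 plus vehicle and 100% = vehicle without agonist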
TAAR1 ant conf = confirmation of human TAAR1 antagonists; shares compounds with TAAR1 antagonist; TAAR1-expressing cells, fluorescence antagonist read-out; inhibition, % at 3 µM; 2,400 tested, 40% active; in the data active = inhibition above about 49%;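 note: CHO-Ga16 host cells challenged with agonist PEA near its EC80; 0% = agonist at EC80 plus vehicle and 100% = vehicle with no agonist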
Ga16 nonsel ag = nonselective Ga16 agonist in TAAR1 antagonist counter-screen; shares compounds with TAAR1 antagonist; Ga16-expressing cells, calcium fluorescence, agonist counterscreen; activation, % at 3 µM; 2,400 tested, 18% active; AID 651953; in the data active = activation above about 12%;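 note: 0% = vehicle wells and 100% = saturating stimulus response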
TAAR1 ag counter = counter-screen for human TAAR1 antagonists: TAAR1 agonists | shares compounds with TAAR1 antagonist | hTAAR1 cell line, fluorescence activation, agonist mode | activation, % at 3 µM | 2,400 tested, 2% active | AID 651955; in the data active = activation above about 37%;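 note: CHO cells stably expressing TAAR1 with calcium dye readout; 0% = DMSO vehicle and 100% = full agonist response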
Starred values were filed as active, the others as inactive.

What do the screens show for `Cc1ccc(S(=O)(=O)Nc2ccccc2N=Cc2ccc([N+](=O)[O-])cc2[N+](=O)[O-])cc1`?
TAAR1 ag: 13; MC4R ag barr: 1; MC4R antag cAMP: 22; TAAR1 antagonist: 64*; Beta2AR agonist: -3; m5-HT2A agonist: -1; nonsel antag count: -4; TAAR1 ant conf: -3; Ga16 nonsel ag: 0; TAAR1 ag counter: 6

How did C[C@@H](NC(=O)c1nc[nH]c1C(=O)NCC(=O)OCc1ccccc1)c1ccccc1 do in these assays?
TAAR1 ag: 15; MC4R ag barr: 1; MC4R antag cAMP: 14; TAAR1 antagonist: 68*; Beta2AR agonist: 11; m5-HT2A agonist: 9; nonsel antag count: 32*; TAAR1 ant conf: 55*; Ga16 nonsel ag: 8; TAAR1 ag counter: 10

Results for CCCCC(=O)NS(=O)(=O)c1ccc(N=NN(CC)CC)cc1 ?
TAAR1 ag: 3; MC4R ag barr: 0; MC4R antag cAMP: 2; TAAR1 antagonist: 10; Beta2AR agonist: 4; m5-HT2A agonist: 0

What do the screens show for `COc1cccc(OC)c1C(=O)NC(=O)Oc1c(F)cccc1F`?
TAAR1 ag: 0; MC4R ag barr: -2; MC4R antag cAMP: 11; TAAR1 antagonist: -20; Beta2AR agonist: 6; m5-HT2A agonist: 9

Results for CC(C)(C)OC(=O)NCCCCCNC(=O)c1[nH]cnc1C(=O)Nc1ccc(Cl)cc1 ?
TAAR1 ag: 15; MC4R ag barr: -1; MC4R antag cAMP: 27; TAAR1 antagonist: 55*; Beta2AR agonist: 19; m5-HT2A agonist: -5; nonsel antag count: 27*; TAAR1 ant conf: 42; Ga16 nonsel ag: 5; TAAR1 ag counter: 3

Results for C=CC[C@@H](CC(=O)N[C@H](CO)Cc1ccccc1)C(=O)NC[C@H](OC(=O)[C@@H](CC=C)Cc1ccc(F)cc1)c1ccccc1 ?
TAAR1 ag: 19; MC4R ag barr: -1; MC4R antag cAMP: 15; TAAR1 antagonist: 69*; Beta2AR agonist: -2; m5-HT2A agonist: 5; nonsel antag count: 30*; TAAR1 ant conf: 56*; Ga16 nonsel ag: 8; TAAR1 ag counter: 7

What do the screens show for `Cc1ccc([C@H]2C(C(=O)O)=CC[C@@H](c3ccc(Cl)cc3)N2S(=O)(=O)c2ccc(C)cc2)cc1`?
TAAR1 ag: 6; MC4R ag barr: 3; MC4R antag cAMP: 6; TAAR1 antagonist: 66*; Beta2AR agonist: 11; m5-HT2A agonist: 2; nonsel antag count: 11; TAAR1 ant conf: 46; Ga16 nonsel ag: 2; TAAR1 ag counter: 1

Results for COc1cc(OC)c(-c2nnc3n(CCc4ccccc4)c(=O)c4ccccc4n23)cc1OC ?
TAAR1 ag: 18; TAAR1 antagonist: 68*; nonsel antag count: 26*; TAAR1 ant conf: 35; Ga16 nonsel ag: 7; TAAR1 ag counter: 9

How did O=c1cc(C2CCCCC2)[nH]c(=O)[nH]1 do in these assays?
TAAR1 ag: 1; MC4R ag barr: -2; MC4R antag cAMP: 3; TAAR1 antagonist: -11; Beta2AR agonist: -8; m5-HT2A agonist: 4

Results for COc1cc(C#N)ccc1OCC(=O)Nc1cccc(S(=O)(=O)N(C)c2ccccc2)c1 ?
TAAR1 ag: 12; MC4R ag barr: 1; MC4R antag cAMP: 9; TAAR1 antagonist: 74*; m5-HT2A agonist: -3; nonsel antag count: 36*; TAAR1 ant conf: 49*; Ga16 nonsel ag: 10; TAAR1 ag counter: 7

How did COc1ccc2cc(/C=C3\SC(=S)NC3=O)c(N3CCOCC3)nc2c1 do in these assays?
TAAR1 ag: 4; MC4R ag barr: -2; MC4R antag cAMP: 26; TAAR1 antagonist: 53*; Beta2AR agonist: 19; m5-HT2A agonist: 1; nonsel antag count: 36*; TAAR1 ant conf: 42; Ga16 nonsel ag: 5; TAAR1 ag counter: 0

Results for O=C1CSC(=Nc2ccc(O)cc2)N1c1ccc(O)cc1 ?
TAAR1 ag: 15; MC4R ag barr: -1; MC4R antag cAMP: 0; TAAR1 antagonist: -6; Beta2AR agonist: -6; m5-HT2A agonist: -1

Results for COc1ccc(CNC(=O)c2cc(C3CC3)nc3c2cnn3C(C)C)cc1 ?
TAAR1 ag: 5; MC4R ag barr: -1; MC4R antag cAMP: 2; TAAR1 antagonist: 50*; Beta2AR agonist: 5; m5-HT2A agonist: -4; nonsel antag count: 12; TAAR1 ant conf: 22; Ga16 nonsel ag: 3; TAAR1 ag counter: -1

Results for CC(=O)Nc1sc2c(c1C#N)CCC(C)C2 (configuration not stated) ?
TAAR1 ag: 2; MC4R ag barr: 0; MC4R antag cAMP: 1; TAAR1 antagonist: -8; Beta2AR agonist: -7; m5-HT2A agonist: -1

What do the screens show for `COc1cc(C(=O)Nc2nccs2)ccc1OCc1c(C)noc1C`?
TAAR1 ag: 7; MC4R ag barr: 4; MC4R antag cAMP: 14; TAAR1 antagonist: 4; Beta2AR agonist: -13; m5-HT2A agonist: 0

How did COCCNC(=O)/C(C#N)=C/c1c(N2CCN(c3cccc(Cl)c3)CC2)nc2c(C)cccn2c1=O do in these assays?
TAAR1 ag: 2; MC4R ag barr: 0; MC4R antag cAMP: 6; TAAR1 antagonist: 13; Beta2AR agonist: 13; m5-HT2A agonist: 12

Results for C=CC[C@H](CC(=O)N(CCO)Cc1ccccc1)C(=O)N[C@H](COC(=O)[C@@H](CC=C)CC(=O)OC(C)(C)C)Cc1c[nH]c2ccccc12 ?
TAAR1 ag: 15; MC4R ag barr: -1; MC4R antag cAMP: 14; TAAR1 antagonist: 67*; Beta2AR agonist: 2; m5-HT2A agonist: 0; nonsel antag count: 21; TAAR1 ant conf: 42; Ga16 nonsel ag: 4; TAAR1 ag counter: 6

How did CCN(CC)S(=O)(=O)c1ccc(NC(=O)c2cc(-c3cccs3)nc3ccccc23)cc1 do in these assays?
TAAR1 ag: 17; MC4R ag barr: -2; MC4R antag cAMP: 0; TAAR1 antagonist: 60*; Beta2AR agonist: 4; m5-HT2A agonist: 0; nonsel antag count: 29*; TAAR1 ant conf: 41; Ga16 nonsel ag: 8; TAAR1 ag counter: 6

Results for Nc1nc(-c2ccccc2)c(-c2ccccc2)n1N ?
TAAR1 ag: 4; MC4R ag barr: 1; MC4R antag cAMP: 1; TAAR1 antagonist: -1; Beta2AR agonist: -2; m5-HT2A agonist: -1

Source: PubChem
